From PubChem BioAssay
Compounds with a hit are over-represented: about 4.1% of the library has one in this group of screens.
KCNQ1 act – potentiators or activators of KCNQ1 channel, primary screen, cell-based, thallium flux, high-throughput; Potassium voltage-gated channel subfamily KQT member 1 (Homo sapiens), P51787; CHO-K1 KCNQ1, thallium flux FluxOR fluorescence; active compounds read high; B-score at 10 µM; 0.35% of 310,000 active; AID 2648, 2010;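 active = fluorescence ratio B-score, a plate-corrected score, at least three library SD, with initial intensity B-score within 5 SD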
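Doses: Single concentration per compound, DMSO matched to controls | Test system: KCNQ1-transfected CHO-K1 cells | Timing: 90 min dye loading and 20 min compound exposure, both at room temperature | Measured by: Kinetic FluxOR thallium fluorescence, 10-s 1-Hz baseline, 110-s post-stimulus read | Medium: Assay buffer with matched DMSO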
KCNK3 block – human KCNK3 channel inhibitors, primary screen, CHO cells, FluxOR thallium flux, B-score; Potassium channel subfamily K member 3 (Homo sapiens), O14649; FluxOR fluorescence; active compounds read low; 0.84% of 340,000 active; B-score at 10 µM; AID 602410, 2012;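 active = B-score under library mean minus 4 SD, starting fluorescence ratio at most library mean plus 5 SD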;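 also: more negative B-score means stronger inhibition of thallium flux through KCNK3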
KCNK9 block – KCNK9 potassium channel inhibitors, primary screen, HEK293 cells, thallium flux | FluxOR thallium flux fluorescence; active compounds read low | 1.2% of 310,000 active | B-score at 10 µM | Potassium channel subfamily K member 9 (Homo sapiens), Q9NPC2 | AID 488922, 2010;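 active = ratio B-score over 3 SD below the library mean, with starting fluorescence within 5 SD of its mean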;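 also: negative B-score means less thallium flux so channel inhibition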
Target sequence (Q9NPC2 whole entry, looked up): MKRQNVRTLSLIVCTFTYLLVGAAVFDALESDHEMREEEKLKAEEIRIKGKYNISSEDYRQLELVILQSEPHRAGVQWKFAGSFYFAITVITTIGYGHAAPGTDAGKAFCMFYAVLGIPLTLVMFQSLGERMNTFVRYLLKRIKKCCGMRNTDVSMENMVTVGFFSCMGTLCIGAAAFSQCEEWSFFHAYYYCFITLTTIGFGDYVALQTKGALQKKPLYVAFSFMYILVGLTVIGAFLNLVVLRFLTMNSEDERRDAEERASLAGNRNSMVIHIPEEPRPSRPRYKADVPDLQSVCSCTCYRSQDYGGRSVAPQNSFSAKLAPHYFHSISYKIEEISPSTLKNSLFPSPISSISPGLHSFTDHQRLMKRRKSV
KCNQ1 block – inhibitors of human KCNQ1 channel, primary screen, cell-based, thallium flux, high-throughput; Potassium voltage-gated channel subfamily KQT member 1 (Homo sapiens), P51787; CHO-K1 KCNQ1, FluxOR thallium flux fluorescence; active compounds read high; B-score at 10 µM; 1.3% of 310,000 active; AID 2642, 2010;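 active = compounds whose thallium flux B-score, printed positive for inhibition, exceeds three library SD while starting fluorescence stays within three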;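 also: channel opened by potassium depolarization with thallium stimulus after 20 min compound exposure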
hERG protect – hERG rescue from dofetilide block, primary screen, cell-based, CHO-hERG, FluxOR thallium flux, dofetilide IC70. Voltage-gated inwardly rectifying potassium channel KCNH2 (Homo sapiens), Q12809. AID 1511, 2009. 0.51% of 310,000 active. dofetilide IC70 present. activation (rescue from dofetilide block), less the hit threshold, % at 10 µM;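 active = activation above the mean of controls blocked by dofetilide plus 5 SD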;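 also: thallium influx through hERG after potassium depolarization seen as dye fluorescence rise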
Cl transport mod – KCC2 cotransporter modulators, thallium flux, primary screen, cell-based, HEK293 KCC2, FluoZin-2 fluorescence, MLSMR; KCC2 cells, thallium flux FluoZin-2 fluorescence; 2.2% of 190,000 active; AID 1456, 2008; B-score of Tl+ flux slope (higher = more flux/activation; lower = inhibition) at 10 µM;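 active = thallium flux slope and its plate-corrected score both differing from the plate sample mean at a set confidence after two filtering rounds, in either direction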;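 also: slope of fluorescence scaled to starting intensity during 10 to 20 s after thallium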
An asterisk follows results filed as active; i = inactive; . = no result given.

SMILES	KCNQ1 act	KCNK3 block	KCNK9 block	KCNQ1 block	hERG protect	Cl transport mod
N#CC1=C(N)NC(SCC(=O)Nc2ccc(Br)cc2)=C(C#N)C12CCCCC2	i	i	i	9*	-14	-4.9*
CCCCCCSC1=C(C#N)C(c2ccccc2)CC(=O)N1 (stereo not given)	i	i	-7.2*	i	2	-0.88
O=C(NNC(=O)c1cc(-c2ccccc2)nc2ccccc12)c1csc(N2CCOCC2)n1	i	i	i	i	-19	.
Cc1nc(CNC(=O)c2cc(COc3c(F)cccc3F)on2)cs1	i	i	i	i	-5	-1.3
COc1ccc(CC(=O)Nc2nc(-c3ccc(F)c(F)c3)cs2)cc1	i	i	i	i	-8	.
O=C(NC(=S)Nc1ccccc1)c1cccs1	11*	i	i	i	10*	.
COc1ccc(/C=C2\Sc3ccc(C(=O)NCCN4CCCCCC4)cc3N(C)C2=O)cc1	i	i	i	9*	-19	.
O=c1c2cc(F)ccc2[nH]c(=S)n1Cc1ccc(F)cc1	i	i	i	i	0	.
Cc1ccc(C2=NOC(c3nnc(-c4ccccc4)o3)C2)cc1 (stereo not given)	8*	i	i	i	-1	.
O=c1c2ccccc2n(CC(O)CN2CCCCC2)c2ccccc12 (stereo not given)	i	i	-8.1*	i	-5	-0.18
CN(C)c1ccc(/C=C/c2nc3ccccc3c(=O)n2CCO)cc1	i	i	i	6*	-18	.
COc1ccc(-n2c(C)nc3c(cnn3-c3ccc(Cl)cc3)c2=O)cc1	i	i	i	i	6.8*	-1.4
COc1ccc(S(=O)(=O)N2CCN(C(=O)CC3CC4CCC3C4)CC2)cc1 (stereo not given)	.	i	.	.	.	.
FC(F)(F)c1nc(=S)c2ccccc2[nH]1	.	i	.	.	.	32*
COc1cccc(/C=C/C(=O)OCC(=O)Nc2ccc(Cl)cn2)c1	i	i	i	i	5.8*	-0.25
COc1ccc(OCC(=O)Nc2cc3c(cc2C(=O)O)OCCCO3)cc1	i	i	i	i	-10	.
COc1ccc(Nc2nc(N3CCCC3)c3ccccc3n2)cc1	i	i	i	i	-8	1.8
Cn1nc(C(F)(F)F)c2cc(C(=O)Nc3ccc(F)cc3F)sc21	i	i	-7.2*	i	-5	-0.75
C[C@@H]1CN(Cc2nc(-c3cnccn3)no2)C[C@H](C)O1	i	i	i	i	7.4*	0.95
CC1Cc2ccccc2N1C(=O)Cn1c(=O)oc2cc(S(=O)(=O)N3CCCCC3)ccc21 (stereo not given)	i	i	-7.2*	i	-8	.
C=CCS/C(=N\n1cnc2ccccc2c1=O)N(CC)CC	i	i	-7.6*	i	-11	-0.11
CC(C)N1C(=S)SC(C)(C)C1n1oc(=O)n(-c2cccc(Cl)c2)c1=O (stereo not given)	i	i	i	i	-2	-1.1
CC1(C)SC(=S)N(/N=C/c2ccc(O)cc2)C1N(O)C(=O)Nc1ccc([N+](=O)[O-])cc1 (stereo not given)	i	i	i	10*	-14	0.016
O=C(O)c1c(C(=O)O)c(-c2ccc(Cl)c(Cl)c2)n2c1CSC2	i	i	i	i	-3	.
CCOC(=O)c1ccc(NC(=S)Nc2ccc(C)cc2)cc1	i	i	i	i	-16	1.1
SMILES	KCNQ1 act	KCNK3 block	KCNK9 block	KCNQ1 block	hERG protect	Cl transport mod
CCCSC(=S)c1c(C)[nH]n(-c2ccccc2)c1=O	16*	i	i	i	27*	.
CCc1nnc(NC(=O)CSc2nnc(CNc3ccc(Cl)cc3)o2)s1	i	i	i	i	-8	.
Cc1ccc(NC(=O)Cn2nc(C(=O)O)c3ccccc3c2=O)cc1S(=O)(=O)N1CCOCC1	.	i	.	.	.	.
O=C1c2cccc3c(O)ccc(c23)C(=O)N1c1ccc(Cl)cc1	i	i	i	i	-16	.
CCCCn1c(=O)n(Cc2cccc(F)c2)c(=O)c2c1ncn2Cc1ccco1	i	-10*	i	i	-7	-1
CNc1nc(Nc2ccc(C(C)=O)cc2)nc(OC(C(F)(F)F)C(F)(F)F)n1	i	i	i	i	-6	.
O=C1OC2(CCCCC2)OC(=O)C1=CNc1nccs1	i	i	i	i	-10	1.2
Cc1ccccc1NS(=O)(=O)c1cc(C(=O)Nc2ccccc2-c2ccccc2)ccc1Cl	i	i	-7.2*	i	-5	.
O=C(Nc1ccccc1C(=O)NCC1CCCO1)c1ccc(Cl)cc1 (stereo not given)	i	i	i	i	-15	.
COC(=O)CCCCC(=O)C1C(=O)CC(C)(C)C(C(=O)OC)C1=O (stereo not given)	i	i	i	i	-1	0.57
O=C(NC(=S)Nc1ccc(N2CCCCC2)c(Cl)c1)c1cccs1	65*	i	i	i	13*	32*
O=C(NC(Nc1nc2ccc([N+](=O)[O-])cc2s1)(C(F)(F)F)C(F)(F)F)c1ccccc1Cl	i	i	i	10*	-33	0.81
Cc1ccc(S(=O)(=O)N(C)C)cc1NC(=O)CSc1nc2ccccc2c(=O)n1CC1CCCO1 (stereo not given)	i	i	i	i	-14	.
COc1ccccc1NC(=O)Cn1cc(C(=O)c2ccco2)c2ccccc21	i	i	i	i	-13	-0.12
COc1cccc(C(=O)Nc2ccc(C(=O)c3ccccc3)cc2)c1	i	i	-7.7*	i	-9	.
COc1cccc(CNC(=O)CSc2nc3ccc(C)cc3[nH]2)c1	i	i	i	i	-5	.
COCCN1CCN(C(=O)c2cc(COc3ccc(F)cc3F)on2)CC1	i	i	i	i	-8	.
COc1ccc(NC(=O)CC2CCCCC2)cc1OC	i	i	i	i	5.7*	0.052
Cc1ccc(S(=O)(=O)Nc2ccc3c(c2)C(=O)N([C@H](C)CO)C[C@H](C)[C@@H](CN(C)Cc2ccccc2)O3)cc1	.	-10*	.	.	.	.
NC(N)=N/N=C/c1ccc2cccc(OCc3ccccc3)c2n1	i	i	i	6*	-25	-0.028
CCC(C)Sc1cc(-c2nc3ccc(C)cn3c2NCc2ccccc2)ccc1OC (stereo not given)	i	i	i	i	-13	.
